Experimental findings from ChEMBL document CHEMBL1158572, “Dolabellane-type diterpenoids with antiprotozoan activity from a southwestern Caribbean gorgonian octocoral of the genus Eunicea” (J Nat Prod, 2010) are described below.

In general, IC50 refers to the concentration that gives 50% inhibition. Lower therefore signals greater potency in that assay. For orientation: inhibition means the share of the control response that was lost under treatment. Low readings indicate a weak effect, high ones a strong effect.

Molecules are shown by their SMILES. Active and inactive are the calls of the source. The rule behind the calls is not given here. Where only a bound is given, the exact number is not on record here.

One assay has as its system Plasmodium falciparum. Briefly: Antimalarial activity against chloroquine-resistant Plasmodium falciparum W2. The assay is classed as functional, organism-based.
Assay [1] concerns Mycobacterium tuberculosis. Briefly: Antimycobacterial activity against Mycobacterium tuberculosis at 6.25 ug/ml by Alamar blue assay. The assay is classed as functional. In short, it runs like this:
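Single-concentration screen at 6.25 µg/mL against *M. tuberculosis* growth, read out as percent inhibition.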
Background: Alamar Blue is a resazurin reagent that responds to reducing activity.

In another assay the test system is Hepatitis B virus. Kind of assay: Antiviral activity against HBV in human HepG2(2.2.15) cells at 30 mM. The assay is classed as functional, organism-based.
The subject of the next assay is NCI-H460. Kind of assay: Antiproliferative activity against human NCI-H460 cells after 48 hrs by SRB assay. Type of assay: functional, cell-based. In short, it runs like this: (§1)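 NCI one-dose primary prescreen in a three-line panel (MCF-7 breast, NCI-H460 non-small cell lung, SF-268 CNS). Cytotoxicity was judged against untreated control cells. Antiproliferative activity in this prescreen is required before testing in the 60-cell-line panel.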
(In general: Sulforhodamine B stains cellular protein and so reports cell mass.)

In a further assay the test system is MCF7. Kind of assay: Antiproliferative activity against human MCF7 cells after 48 hrs by SRB assay. The assay is classed as functional, cell-based. In short, it runs like this: as §1
Another assay concerns SF-268. Kind of assay: Antiproliferative activity against human SF268 cells after 48 hrs by SRB assay. The assay is classed as functional, cell-based. The procedure, abridged: as §1

As to `CC(=O)OC/C1=C\C[C@]2(C)CC(=O)C(=C(C)C)[C@H]2CC[C@]2(C)O[C@H]2CC1`, the IC50 in the assay on Plasmodium falciparum was found to be 30.6 µM.

Turning to `C=C1CC/C=C(\C)CC[C@@H]2C(=C(C)C)C(=O)C[C@@]2(C)C[C@@H]1OC(C)=O` (relative stereo), in assay [1], the inhibition at 6.25 µg/mL was no more than 50%. Further, the IC50 in the assay on Plasmodium falciparum is 20.3 µM.

Regarding `C/C1=C/C[C@]2(C)C(=O)C=C(C(C)C)[C@H]2C/C=C(\C)[C@H](OO)CC1` (relative stereo), the outcome with Hepatitis B virus was inactive. In assay [1], this compound showed an inhibition at 6.25 µg/mL of no more than 50%. In the assay on Plasmodium falciparum, this compound had a 50% inhibitory concentration (IC50) of 9.4 µM.

On to `C=C1CC[C@@H]2O[C@@]2(C)CC[C@@H]2C(=C(C)C)C(=O)C[C@@]2(C)C[C@@H]1OC(C)=O`, for which, in the assay with Plasmodium falciparum, the 50% inhibitory concentration (IC50) was 36.1 µM.

In assay [1], `C=C1CC[C@@H](O)[C@]2(C)CC[C@@H]3C(=C(C)C)C(=O)C[C@@]3(C)C[C@@H]12` returned an inhibition at 6.25 µg/mL of no more than 50%.

Take `C/C1=C/C[C@]2(C)CC(=O)C(C(C)C)[C@H]2C/C=C(\C)[C@H](OO)CC1` (relative stereo): inhibition with Plasmodium falciparum was half-maximal at 40.9 µM (IC50).

In the assay on Plasmodium falciparum, `C=C1CC/C=C(\C)CC[C@@H]2C(=C(C)C)C(=O)C[C@@]2(C)C[C@@H]1O` yielded an IC50 of 36.4 µM.

Regarding `CC(C)=C1C(=O)C[C@@]2(C)C/C=C(\C)CC/C=C(\C)CC[C@H]12` [DOLABELLANE], the outcome in the assay with NCI-H460, in the assay on MCF7 and with Hepatitis B virus was inactive. For the same compound, in assay [1], the inhibition at 6.25 µg/mL is no more than 50%. This compound also registered an IC50 in the assay on Plasmodium falciparum of 45.5 µM.

On to `CC(C)=C1C(=O)C[C@@]2(C)C/C=C(\C)CC[C@@H](OO)/C(C)=C/C[C@H]12` (relative stereo), for which the outcome with Hepatitis B virus was inactive. This compound returned an inhibition at 6.25 µg/mL in assay [1] of no more than 50%. This compound gave an IC50 with Plasmodium falciparum of 36.4 µM.

As for `C/C1=C/C[C@]2(C)C(=O)C=C(C(C)C)[C@H]2CC[C@@]2(C)O[C@@H]2CC1`, in assay [1], the inhibition at 6.25 µg/mL was no more than 50%. This compound registered an IC50 with Plasmodium falciparum of no less than 100 µM.

For the compound `CC(C)=C1C(=O)C[C@@]2(C)C/C=C(\C)CC[C@@H]3O[C@@]3(C)CC[C@H]12`, the outcome in the assay on NCI-H460 and in the assay with MCF7 was inactive. This compound also had an inhibition at 6.25 µg/mL in assay [1] of no more than 50%. In the assay on Plasmodium falciparum, this compound showed an IC50 of 23.2 µM.

With `C=C1CCC(=O)[C@@H](C)CC[C@@H]2C(=C(C)C)C(=O)C[C@@]2(C)C[C@@H]1OC(C)=O`, in the assay on Plasmodium falciparum, it took 50 µM to reach half-maximal inhibition (IC50).

For the compound `CC(C)=C1C(=O)C[C@@]2(C)C[C@H]3O[C@]3(C)CC[C@@H]3O[C@@]3(C)CC[C@H]12`, the outcome in the assay on NCI-H460, with MCF7 and in the assay with SF-268 was inactive. Also, 37.7 µM corresponded to half-maximal inhibition in the assay with Plasmodium falciparum (IC50).

Take `CC(C)=C1C(=O)C[C@@]2(C)C/C=C(\C)CCC(=O)[C@H](C)CC[C@H]12`: the outcome in the assay with NCI-H460, in the assay with MCF7, with Hepatitis B virus and in the assay on SF-268 was inactive. The same compound gave an inhibition at 6.25 µg/mL in assay [1] of no more than 50%. In the assay on Plasmodium falciparum, it took 13.2 µM to reach half-maximal inhibition (IC50).

As to `C/C1=C\C[C@]2(C)CC=C(C(C)(C)O)[C@H]2CC/C(C)=C/CC1` [PALOMINOL], in the assay with Hepatitis B virus, the result was inactive. The compound further yielded an inhibition at 6.25 µg/mL in assay [1] of no more than 50%. Further, half-maximal inhibition in the assay with Plasmodium falciparum (IC50) was put at 31.2 µM.

With `CC(=O)O[C@H]1C/C(C)=C/C[C@]2(C)CC(=O)C(=C(C)C)[C@H]2CC[C@]2(C)O[C@@H]12`, the IC50 in the assay with Plasmodium falciparum was determined as 33.3 µM.

`CC1=CC[C@@H](O)[C@]2(C)CC[C@@H]3C(=C(C)C)C(=O)C[C@@]3(C)C[C@@H]12`: the inhibition at 6.25 µg/mL in assay [1] is no more than 50%. This compound displayed an IC50 with Plasmodium falciparum of 59.6 µM.

In the assay on Plasmodium falciparum, `C/C1=C\C[C@]2(C)C(=O)C=C(C(C)C)[C@H]2CC[C@]2(C)O[C@H]2CC1` gave an IC50 of 43 µM.
